Structures are written as SMILES.

The test system of data set [1] is Human immunodeficiency virus. As to the kind of experiment: Antiviral activity against HIV isolate 584.000 066 by replication assay. The format is functional, organism-based. The note with it: Human immunodeficiency virus 1, isolate 584.000 066.
In data set [2] the test system is Human immunodeficiency virus. As to the kind of experiment: Antiviral activity against HIV isolate 584.000 031 by replication assay. Format: functional, organism-based. The note with it: Human immunodeficiency virus 1, isolate 584.000 031.
Data set [3] deals with Human immunodeficiency virus 1. As to the kind of experiment: Antiviral activity against HIV1 expressed in 293T cells assessed as protection against viral M33 envelope infection in human U87 cells coexpressing CD4, CCR5 receptors after 72 hrs by luciferase reporter gene pseudoviral assay. The format is functional, organism-based. Particulars: Human immunodeficiency virus 1, HEK-293T. The procedure, abridged:
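Pseudovirions carry an R5-using envelope cloned from a primary virus isolate. Anti-HIV-1 activity was taken as the 50% inhibitory dose against these pseudovirions.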
On the technique in general: In a reporter assay the amount or activity of a reporter protein is the signal.

Data set [4] deals with Human immunodeficiency virus. The experiment in a line: Antiviral activity against HIV isolate 584.000 030 by replication assay. The format is functional, organism-based. The note with it: Human immunodeficiency virus 1, isolate 584.000 030.
Data set [5] deals with Human immunodeficiency virus. As to the kind of experiment: Antiviral activity against HIV isolate 584.000 058 by replication assay. The format is functional, organism-based. The note with it: Human immunodeficiency virus 1, isolate 584.000 058.
The test system of data set [6] is Human immunodeficiency virus. The experiment in a line: Antiviral activity against HIV isolate 584.000 060 by replication assay. Format: functional, organism-based. Particulars: Human immunodeficiency virus 1, isolate 584.000 060.
Data set [7] can be described thus: Cytotoxicity against human U87 cells coexpressing CD4, CxCR4 receptors after 72 hrs. The format is cell-based, U-87MG ATCC. Particulars: U87 cells coexpressing CD4 and CXCR4 receptors.
The subject of data set [8] is Human immunodeficiency virus. As to the kind of experiment: Antiviral activity against HIV isolate 584.000 054 by replication assay. Format: functional, organism-based. The note with it: Human immunodeficiency virus 1, isolate 584.000 054.
For data set [9], the system named is Human immunodeficiency virus. As to the kind of experiment: Antiviral activity against HIV isolate 584.000 063 by replication assay. Particulars: Human immunodeficiency virus 1, isolate 584.000 063. The format is functional, organism-based.
The test system of data set [10] is Human immunodeficiency virus. As to the kind of experiment: Antiviral activity against HIV isolate 584.000 220 by replication assay. Particulars: Human immunodeficiency virus 1, isolate 584.000 220. The format is functional, organism-based.
Data set [11] is described as follows: Inhibition of HIV1 3B recombinant gp120/sCD4 binding interaction by ELISA. Put shortly:
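Competitive ELISA of soluble CD4 binding to gp120 from HIV IIIB. Bound CD4 was detected with an anti-CD4 monoclonal antibody, then a peroxidase-labelled anti-mouse antibody. The read-out was the 50% inhibitory dose.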

Data set [12] relates to Human immunodeficiency virus. As to the kind of experiment: Antiviral activity against HIV isolate 584.000 227 by replication assay. Format: functional, organism-based. Particulars: Human immunodeficiency virus 1, isolate 584.000 227.
The test system of data set [13] is Human immunodeficiency virus. As to the kind of experiment: Antiviral activity against HIV isolate 584.000 017 by replication assay. Particulars: Human immunodeficiency virus 1, isolate 584.000 017. Format: functional, organism-based.
Data set [14] has as its system Human immunodeficiency virus. As to the kind of experiment: Antiviral activity against HIV isolate 589.000 033 by replication assay. Format: functional, organism-based. Particulars: Human immunodeficiency virus 1, isolate 589.000 033.
The test system of data set [15] is Human immunodeficiency virus. As to the kind of experiment: Antiviral activity against HIV isolate 584.000.098 by replication assay. The format is functional, organism-based. Particulars: Human immunodeficiency virus 1, isolate 584.000.098.

Usually IC50 stands for the concentration that inhibits the measured activity by half. Broadly, the CC50 is the concentration at which the toxic effect on the cells reaches its halfway point. The low end stands for harm at low concentration, the high end for better tolerance by the cells. In the case of `COc1cc(-c2cc(C)no2)ccc1C(=O)C(=O)N1CCN(C(=O)c2ccccc2)C[C@H]1C`, the IC50 in data set [1] was 273 nM; in data set [2], 8980 nM; in data set [3] it was below 5 nM; in [4] it was 13 nM; in [5], 22 nM; in [6], 17 nM. For the same compound, the IC50 is 3510 nM in data set [8]; 25 nM in data set [9]; 3 nM in data set [10]; 230 nM in data set [11]; 1820 nM in data set [12]; above 10000 nM in data set [13]. Besides, the IC50 in [14] was 11 nM; in data set [15] it was 301 nM. The compound further showed a CC50 at 72 h in [7] above 40000 nM.

In the case of `COc1ncc(OC)c2c(C(=O)C(=O)N3CCN(C(=O)c4ccccc4)CC3)c[nH]c12`, the half-maximal inhibitory concentration (IC50) in data set [1] stood at 11 nM; in [2], 240 nM; in data set [3], 26 nM; in data set [4], 30 nM; in data set [5], 60 nM; in data set [6], 14 nM. Moreover, the IC50 in [8] was 7130 nM; in data set [9], 17 nM; in data set [10], 4 nM; in [11], 2400 nM; in data set [12] it was 22 nM; in data set [13], above 10000 nM. Further, the IC50 in data set [14] came out at 34 nM; in [15], 425 nM. In [7], this compound showed a CC50 at 72 h above 40000 nM.
